Where “and” joins values, the source holds several entries; their conditions need not be identical. Equal values may be shown once.
Tests used:
[1] = target: T1, Muscarinic acetylcholine receptor M4 (Homo sapiens, UniProt P08173); assay: Positive allosteric modulation of human M4 receptor expressed in CHO cells co-expressing Gqi5 assessed as increase in acetylcholine-induced calcium mobilization
T1 sequence (P08173 whole entry): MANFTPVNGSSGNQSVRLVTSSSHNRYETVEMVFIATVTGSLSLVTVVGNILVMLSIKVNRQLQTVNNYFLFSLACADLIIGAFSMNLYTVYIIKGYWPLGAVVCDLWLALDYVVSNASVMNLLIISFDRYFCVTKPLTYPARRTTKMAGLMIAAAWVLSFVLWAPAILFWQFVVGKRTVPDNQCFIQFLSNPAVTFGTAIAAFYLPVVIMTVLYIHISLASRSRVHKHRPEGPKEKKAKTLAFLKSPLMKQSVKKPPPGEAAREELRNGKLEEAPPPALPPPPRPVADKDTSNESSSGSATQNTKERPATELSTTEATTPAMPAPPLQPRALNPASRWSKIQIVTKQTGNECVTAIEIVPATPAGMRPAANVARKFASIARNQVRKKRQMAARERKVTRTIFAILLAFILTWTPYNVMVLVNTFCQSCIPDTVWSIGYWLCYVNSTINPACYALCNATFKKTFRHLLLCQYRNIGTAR

[2] = target: T2, Muscarinic acetylcholine receptor M4 (Homo sapiens) (UniProt P08173); assay: Positive allosteric modulation of human M4 receptor expressed in CHO cells co-expressing Gqi5 assessed as increase in acetylcholine-induced calcium mobilization relative to acetylcholine; format: functional, cell-based
T2 sequence (whole entry): T1 sequence (P08173 whole entry)
Outline: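 Calcium mobilization in CHO cells stably co-expressing hM4 and Gqi5, tested in the presence of a fixed EC20 concentration of acetylcholine. Values are means of three independent experiments, each run in triplicate.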

[3] = Brain to plasma permeability coefficient, Kp of the compound in Sprague-Dawley rat administered as iv cassette dose measured at 0.25 hrs post dose; format: ADME, organism-based; conditions: for Kp at 0.25 h: Sprague-Dawley, brain and plasma; for Kp: brain, 0.25 h
[4] = target: T3, Muscarinic acetylcholine receptor M2 (Homo sapiens, UniProt P08172); assay: Activity at human M2 receptor assessed as increase in acetylcholine-induced calcium mobilization; format: functional
T3 sequence (P08172 whole entry): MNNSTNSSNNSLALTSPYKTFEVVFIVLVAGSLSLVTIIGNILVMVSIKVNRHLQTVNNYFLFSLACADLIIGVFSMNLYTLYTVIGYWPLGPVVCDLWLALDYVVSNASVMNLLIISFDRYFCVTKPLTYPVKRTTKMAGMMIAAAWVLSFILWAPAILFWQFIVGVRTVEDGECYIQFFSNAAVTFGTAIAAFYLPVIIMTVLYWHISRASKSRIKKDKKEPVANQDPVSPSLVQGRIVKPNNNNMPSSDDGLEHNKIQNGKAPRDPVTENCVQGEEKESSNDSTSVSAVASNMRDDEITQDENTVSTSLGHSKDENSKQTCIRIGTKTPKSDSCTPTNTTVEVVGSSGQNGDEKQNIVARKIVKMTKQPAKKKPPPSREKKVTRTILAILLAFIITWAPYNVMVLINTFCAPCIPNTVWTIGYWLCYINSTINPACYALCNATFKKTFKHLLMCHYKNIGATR

[5] = Clearance in Sprague-Dawley rat; format: ADME; conditions: in vivo
Outline: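 IV and PO pharmacokinetics in male Sprague-Dawley rats, n = 1–3. The oral dose was a 2–3 mg/kg solution. Plasma clearance, Vss and oral bioavailability were determined.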

[6] = target: T4, Muscarinic acetylcholine receptor M2 (Homo sapiens) (UniProt P08172); assay: Activity at human M2 receptor assessed as increase in acetylcholine-induced calcium mobilization relative to acetylcholine; format: functional
T4 sequence (whole entry): T3 sequence (P08172 whole entry)

[7] = Ratio of unbound brain to plasma concentration in Sprague-Dawley rat administered as iv cassette dose measured at 0.25 hrs post dose; format: ADME, organism-based
[8] = test system: Rattus norvegicus; assay: Reversal of amphetamine-induced hyperlocomotion in Sprague-Dawley rat at 10 mg/kg, po pretreated 30 mins post habituation in the chamber followed by amphetamine injection after 30 mins measured after 60 mins; format: functional
Outline: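 Male Sprague-Dawley rats, n = 6–24 per dose group, were habituated in the chamber for 30 min. The compound or vehicle (10% tween-80 in water, v/v) was then given orally. Amphetamine 0.75 mg/kg was injected subcutaneously 30 min later. Total ambulations over t = 60–120 min gave % reversal of AHL, reported as mean ± SEM.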

[9] = test system: MDR1; assay: Efflux ratio of permeability in MDCK2-MDR1 cells; format: ADME, cell-based, Canis lupus familiaris; conditions: dog, MDCK-MDR1
[10] = organism: Rattus norvegicus; assay: Drug metabolism in Sprague-Dawley rat assessed as aldehyde oxidase-mediated metabolism at alpha to 4-pryidyl nitrogen; format: ADME
[11] = Elimination half-life in Sprague-Dawley rat; format: ADME; conditions: in vivo, read-out: beta t1/2 (converted)

Structure (SMILES) | EC50 [1] | %max [2] | also measured
Cc1nnc2sc(C(=O)NC3CN(C(=O)c4ccccn4)C3)c(N)c2c1C | 0.564 µM | 91% | –
Cc1nnc2sc(C(=O)NC3CN(C(=O)c4ccccc4)C3)c(N)c2c1C | 0.773 µM | 85% | –
Cc1nnc2sc(C(=O)NC3CN(c4cccnc4F)C3)c(N)c2c1C | 0.029 µM | 82% | –
Cc1nnc2sc(C(=O)NC3CN(c4cncnc4)C3)c(N)c2c1C | 0.041 µM and 0.0389 µM | 89% | Kp at 0.25 h [3]: < 0.05
Cc1cccc(OC(=O)N2CC(NC(=O)c3sc4nnc(C)c(C)c4c3N)C2)c1 | 0.067 µM | 85% | –
Cc1nnc2sc(C(=O)NC3CN(c4nc5ccccc5s4)C3)c(N)c2c1C | 0.439 µM | 87% | –
Cc1nnc2sc(C(=O)NC3CN(c4ccncn4)C3)c(N)c2c1C | 0.038 µM | 83% | Kp at 0.25 h [3]: < 0.05
Cc1nnc2sc(C(=O)NC3CN(c4ccc(F)cc4)C3)c(N)c2c1C | 0.282 µM | 77% | –
COc1cccc(N2CC(NC(=O)c3sc4nnc(C)c(C)c4c3N)C2)c1 | 0.141 µM and 0.132 µM | 77% | –
Cc1nnc2sc(C(=O)NC3CN(C(=O)OCc4ccccc4)C3)c(N)c2c1C | 0.03 µM | 81% | –
Cc1nnc2sc(C(=O)NC3CN(c4cncc(F)c4)C3)c(N)c2c1C | 0.016 µM | 90% | –
Cc1nnc2sc(C(=O)NC3CN(c4cccnc4)C3)c(N)c2c1C | 0.034 µM and 0.0331 µM | 96% | Kp at 0.25 h [3]: < 0.05
Cc1nnc2sc(C(=O)NC3CN(c4cnccn4)C3)c(N)c2c1C | 0.078 µM and 0.0741 µM | 80% | Kp at 0.25 h [3]: < 0.05
Cc1nnc2sc(C(=O)NC3CN(c4ccc(S(=O)(=O)C(F)F)cc4)C3)c(N)c2c1C | 0.325 µM | 75% | –
Cc1nnc2sc(C(=O)NC3CN(c4cc(F)nc(F)c4)C3)c(N)c2c1C | 0.011 µM | 84% | –
Cc1nnc2sc(C(=O)NC3CN(c4ccccc4)C3)c(N)c2c1C | 0.025 µM | 85% | EC50 [4]: 1.78 µM; clearance [5]: 45 mL/min/kg; Kp [3]: 0.57; %max [6]: 58%; K(p,uu,brain) [7]: 0.73
Cc1nnc2sc(C(=O)NC3CN(c4ccccn4)C3)c(N)c2c1C | 0.124 µM | 81% | –

Structure (SMILES) | EC50 [1] | %max [2] | also measured
Cc1nnc2sc(C(=O)NCc3ccc(S(=O)(=O)C(F)(F)F)cc3)c(N)c2c1C | – | – | Activity [8]: 62%
COc1ccc(N2CC(NC(=O)c3sc4nnc(C)c(C)c4c3N)C2)cc1 | 1.29 µM | 81% | –
Cc1nnc2sc(C(=O)NC3CN(c4nc5cccnc5s4)C3)c(N)c2c1C | 0.106 µM | 81% | EC50 [4]: 0.22 µM; Activity [8]: 16%; Kp [3]: 0.17; K(p,uu,brain) [7]: 1.3
Cc1nnc2sc(C(=O)NC3CN(C(=O)c4ccncc4)C3)c(N)c2c1C | 0.179 µM | 85% | EC50 [4]: > 10 µM; clearance [5]: 3.1 mL/min/kg; Kp [3]: 0.03; K(p,uu,brain) [7]: 0.37; efflux ratio [9]: 96
COc1cc(N2CC(NC(=O)c3sc4nnc(C)c(C)c4c3N)C2)ccn1 | 0.051 µM | 86% | Drug metabolism [10]: Metabolite_Detected
Cc1nnc2sc(C(=O)NC3CN(c4ccnc(Cl)c4)C3)c(N)c2c1C | 0.185 µM | 87% | –
Cc1nnc2sc(C(=O)NC3CN(c4ccncc4Cl)C3)c(N)c2c1C | 0.008 µM | 86% | Drug metabolism [10]: Metabolite_Detected
Cc1nnc2sc(C(=O)NC3CN(c4ccc(S(=O)(=O)C(F)(F)F)cc4)C3)c(N)c2c1C | 0.934 µM | 86% | –
Cc1nnc2sc(C(=O)NC3CN(C(=O)Oc4ccccc4)C3)c(N)c2c1C | 0.023 µM | 96% | EC50 [4]: 2.65 µM; half-life [11]: < 30 min
COc1cncc(N2CC(NC(=O)c3sc4nnc(C)c(C)c4c3N)C2)c1 | 0.017 µM | 88% | Kp [3]: < 0.05
Cc1nnc2sc(C(=O)NC3CN(c4ccc(F)cc4F)C3)c(N)c2c1C | 0.037 µM | 94% | –
Cc1nnc2sc(C(=O)NC3CN(c4ccc(F)c(F)c4)C3)c(N)c2c1C | 0.0288 µM and 0.03 µM | 84% | clearance [5]: 4.4 mL/min/kg
Cc1nnc2sc(C(=O)NC3CN(S(=O)(=O)c4ccccc4)C3)c(N)c2c1C | 0.268 µM and 0.263 µM | 70% | –
Cc1nnc2sc(C(=O)NC3CN(c4ccccc4F)C3)c(N)c2c1C | 0.028 µM | 82% | –
Cc1nnc2sc(C(=O)NC3CN(c4nc5ccccc5o4)C3)c(N)c2c1C | 0.419 µM | 89% | –
Cc1nnc2sc(C(=O)NC3CN(C(=O)Nc4ccccc4)C3)c(N)c2c1C | 0.217 µM | 89% | –

From ChEMBL document CHEMBL4033702, “Challenges in the development of an M4 PAM preclinical candidate: The discovery, SAR, and in vivo characterization of a series of 3-aminoazetidine-derived amides” (Bioorg Med Chem Lett, 2017)
